The source made the active and inactive calls. The rule behind the calls is not given here.
Molecular target: T1, Perforin-1 (Homo sapiens) (UniProt P14222)
T1 sequence (whole entry): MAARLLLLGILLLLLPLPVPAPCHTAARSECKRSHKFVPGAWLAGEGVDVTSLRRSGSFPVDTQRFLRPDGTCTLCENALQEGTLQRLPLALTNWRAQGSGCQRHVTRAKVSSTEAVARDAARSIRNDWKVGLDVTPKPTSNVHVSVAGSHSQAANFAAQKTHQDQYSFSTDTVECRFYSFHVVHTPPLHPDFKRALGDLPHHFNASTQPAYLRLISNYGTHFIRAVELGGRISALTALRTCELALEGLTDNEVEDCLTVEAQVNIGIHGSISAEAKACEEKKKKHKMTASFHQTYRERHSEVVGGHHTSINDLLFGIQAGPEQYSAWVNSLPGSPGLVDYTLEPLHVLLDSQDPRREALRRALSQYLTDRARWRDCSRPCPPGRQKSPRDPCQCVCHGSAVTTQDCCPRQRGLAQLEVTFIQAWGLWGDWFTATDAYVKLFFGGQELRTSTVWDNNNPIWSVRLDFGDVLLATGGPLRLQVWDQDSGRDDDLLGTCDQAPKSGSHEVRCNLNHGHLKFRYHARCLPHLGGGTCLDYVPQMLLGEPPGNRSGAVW
Assay: Inhibition of perforin released from human KHYG-1 NK cells assessed as inhibition of perforin mediated lysis of human K562 cells at 20 uM by measuring 51Cr release incubated for 20 mins by gamma counting analysis relative to control
Format: cell-based
Conditions: in the assay text read “incubated for 30 mins” for “incubated for 20 mins”
How it was run: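 KHYG-1 human NK effector cells preincubated with inhibitor (20 μM) in medium for 30 min at room temperature. 51Cr-labelled K562 leukaemia target cells then added and incubated 4 h at 37 °C. Lysis read as 51Cr release. Percent inhibition calculated against untreated control.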

**Q.** `CS(=O)(=O)Nc1ccc(-c2ccc(-c3ccc4c(c3)COC4=O)s2)cc1` was tested. Which inhibition did it give?
**A.** inactive
